Data reported in the EternaBench riboswitch data.

Test system: MS2 coat protein
Assay: apparent Kd, MS2 coat protein; higher = weaker binding; RNA-MaP array; FMN 200 µM where present
Procedure, shortened: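 The apparent Kd is reported as the median of filtered per-cluster binding-curve fits. To get these curves, designs transcribed by stalled E. coli RNA polymerase on Illumina sequencing-chip clusters were titrated with SNAP-549-labelled MS2 coat protein from 0.7 or 1.5 nM, doubling to 3 µM. Titrations were run without and then with constant ligand in 100 mM Tris-HCl pH 7.5, 80 mM KCl, 4 mM MgCl2, BSA, DTT, yeast tRNA and Tween-20, and green signal was normalised to red-channel RNA signal and control-cluster median Fmax.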

[1] = designed as: OFF switch for flavin mononucleotide, no ligand
[2] = ligand present: flavin mononucleotide, designed as: OFF switch for flavin mononucleotide
[3] = designed as: ON switch for flavin mononucleotide, no ligand
[4] = ligand present: flavin mononucleotide, designed as: ON switch for flavin mononucleotide

Sequence | apparent Kd [1] [nM] | apparent Kd [2] [nM] | apparent Kd [3] [nM] | apparent Kd [4] [nM]
ACAUGAGGAUCACCCAUGUGAAAAGAAUGGCUGACACAGAGAUAGGAUAUAUGUGCAUAUCAAACAUAGAAGGGUCAUGACUGG | 30.3 | 30.2 | – | –
ACAUGAGGAUCACCCAUGUGUCAACCAGAAGGCACAUUACGUAUUUCUAUGUGUGCGUAAAUAAGUGAGGAUAUGGAUAAUAGA | – | – | 11.2 | 7.21
ACAUGAGGAUCACCCAUGUGUGCAUAGGAUAUUGAGGAUCAGGGAUGUUUUUUUGGAUAUGCCCACAAGAAGGAUGAAAGUAUU | – | – | 13.2 | 12.6
ACAUGAGGAUCACCCAUGUGUGCAUAGGAUAUUGAGGAUUUGGGAUGUUUUUUUGGAUUUGCCCACAAGAAGGAUGAAAGUGUU | – | – | 12.8 | 11.3
ACAUGAGGAUCACCCAUGUUAUCUGGGACUUCAAUUAUUUCUAGAAGGCUGUUUACUUGUUAGUCAGAGGAUAUAGAAUUAAAU | 31.1 | 32.3 | – | –
ACAUGAGGAUCACCCAUGUUCACAUAGGAUAUUGAUUUUAUUGGUUUUAGAAUAGUUAUUAAGCUCAAGAAGGAUGCCAGUUGU | – | – | 12.4 | 9.97
ACAUGAGGAUCACCCAUGUUGAAUUAGGAUAUUUGACUGCACAUGAGGUUCUCCCAUGUUCAACCGGAGAAGGGAUUAAUAAUU | – | – | 318 | 132
ACAUGAGGAUCACCCAUGUUGAAUUAGGAUAUUUGACUGCGCAUGAGGUUCUCCCAUGUUCAACCGGAGAAGGGAUUAAUAAUU | – | – | 273 | 150
ACAUGAGGAUCACCCAUGUUGACAUAGGAUAUACAACAAUAGUUACAAUCAUGUACUAUUUGAUAGUAGAAGGAUGGAACAUGA | 15.2 | 25.8 | – | –
ACAUGAGGAUCACCCAUGUUUAUUGGGUACUAUACUAUCAGCAAGGAUAUGCAAAUUUUUUUUACGCAGAAGGUGCAGGAACCU | 523 | 334 | – | –
ACAUGAGGAUCACCCAUGUUUGCAUAGGAUAUUGAGGAUUAGGGAUGUUUUUUUGGAUUUGCCCACAAGAAGGAUGUAUGUUUU | – | – | 8.56 | 7.96
ACAUGAGGAUCACCCAUGUUUUUCGGGUACUCUUUUUACAGCAAGGAUAUGCAUGUUUUUUUUACGCAGAAGGUGCUUUACGUC | 102 | 165 | – | –
ACAUGAGGAUCUCCCAUGUAAAAUUAGGAUAUAUGACUGCACAUGAGGAUCACCCAUGUUUUACCGUAGAAGGGAUAAAUAAUU | – | – | 867 | 855
ACAUGAUAUGUAGGAUAUCACAUUAAUUGAUUCAUAUUUCAAUAUAGCAUUUGAGAAGGACAUUUACAUGAGGAUCACCCAUGU | 9.18 | 8.64 | – | –
ACAUGAUCAGGAUAUACAUGAGGAUCACCCAUGUUUAUCAGGGAAAAACCUUCUACAUGUAGAAGGGAUCUUGU | 14.9 | 14.2 | – | –
ACAUGAUUCAAGAAGGAUGUAUUUGAUUUGAUCAUAGGAUAUUGUUAUUUUGUUUACUCUAAUAACAUGAGGAUCACCCAUGUA | – | – | 14.4 | 10.4
ACAUGCAUUCGAGGAUAUCGGUGAUUAAUUCUACGAGAAGGCGAUUUAAGAUAUAUUGUUUUAGACAUGAGGAUCACCCAUGUA | – | – | 29 | 23.2
ACAUGCGGAUGAGGAUAUUCAUUUAUGAGGAUAGAAGAAGGCAUACAUGAGGAUCACCCAUGUAUACGCAUGAGGAUCCCUUAC | 39.1 | 41 | – | –
ACAUGGAAGUAGAAGGGUAAUACUUUAGAAUGUACCAUUAGAUGAUGUUAUACAGGAUAUGCUAACAUGAGGAUCACCCAUGUG | 25.6 | 19.8 | – | –
ACAUGUUUUACAGGAUAUGUUAUACAAUAAACAAUCAGUUAUUAUGAUUUUACAGAAGGGUAUACAUGAGGAUCACCCAUGUUA | 23 | 19.1 | – | –
ACAUUAGUAUCACAUGUAUUACAUGAGGAUCACCCAUGUUACUAGGAUAUGUAUUAGAAUUUACAACAGAAGGAGUUAAUUUGU | 7.52 | 7.7 | – | –
ACCAUUUACUAAUUAUCUAUACAUGAGGAUCACCCAUGUUAAGAGGAUAUCAUCGUGAAACACGAUGAGAAGGCUUAGCAUUCG | 54.5 | 187 | – | –
ACCAUUUACUAAUUAUCUAUACAUGAGGAUCACCCAUGUUAAGAGGAUAUCAUCGUGAAACGCGAUGAGAAGGCUUAGCAUUCG | 55.2 | 172 | – | –
ACCCGCAGCCGUCAGGAUAUGUUCGCGUCAACAUGAGGAUCACCCAUGUGUGACAAGAAGUACACGCAGAAGGGAUCAAUGCGGG | – | – | 16.4 | 18.3
ACCCGGGCUAACAUGAGGAUCACCCAUGUGUUAUACUUAAUAUAGGAUAUGUUUAUACUUUUUGGGCAGAAGGAUGGCCCGGGU | – | – | 80.1 | 62.5
ACCGUGUCAGGAUAUCCUGCUGUGCGGAAUCUGUAUUCACGGGAGAAGGGACAUGAGGAUCACCCAUGUUUGAG | 19.6 | 18.6 | – | –
ACCUUACUGGUCAGGAUAUACAGUCUUGGGUGGGUGUAGAAGGGACAUGAGGAUCACCCAUGUAGGUUGCAGCA | 129 | 126 | – | –
ACGAAGAAACAGAAGGGUAAAUUAGUUAAUUAUUAUUUGGUUAUGCACUACAGGAUAUGUAUAACAUGAGGAUCACCCAUGUAC | – | – | 87.2 | 53.5

Sequence | apparent Kd [1] [nM] | apparent Kd [2] [nM] | apparent Kd [3] [nM] | apparent Kd [4] [nM]
ACGAAGAUACAGAAGGGUAUAUUAGUUAAUUAUAAUUUGGUUAUGCACUACAGGAUAUGUUUAACAUGAGGAUCACCCAUGUUC | – | – | 13.9 | 10.8
ACGACGAAAGUCGAACGAUGUACGAGAAGGACAUGAGGAUCACCCAUGUUAUCUGUAAUAGACAUGUAGGAUAUCGUACAUCGA | 8.26 | 26.6 | – | –
ACGCCCUAGUAGAAGGGACAUCGGCUGGUAAGCAUCAUCUCCUUCUCACAUGAGGAUCACCCAUGUCAGGAUAUACUAGGAUGC | 12.2 | 35.1 | – | –
ACGCGUUGGGAGAAGGUACAUUAAAUUAGUUACACAUGAGGAUCACCCAUGUAAGGAUAUCCCAUCGUGUAAUAUUAUACAGCA | 9.76 | 9.62 | – | –
ACGCUUUGGGAGAAGGUACGUUAAAUUUUUUCCACAUGAGGAUCACCCAUGUAAGGAUAUCCCAUCGUUAAAUAGUCUUCAGCA | 9.45 | 9.02 | – | –
ACGGAGUCAGGAUAUUUAGAGCGUUGGCAAUGCUAGCGCAUGGAGAAGGGACAUGAGGAUCACCCAUGUUUGGA | 39.9 | 39.9 | – | –
ACGGCACAUGAGGAUCACCCAUGUGCCGAGAGGCGAGGAUAUCGAAAAAAAAAAAAAAAACGAGAAGGCGCGAGAA | – | – | 16.5 | 14.4
ACGGCUAACCCAGUUUAGAUCUCAAGAAGGGUACACUGGGCAAGGUACAUGAGGAUCACCCAUGUACAGGAUAUUGAGAUGAGA | 12.1 | 34.1 | – | –
ACGGUGGUCACAGGAUAUCCGGCCCGCGUGCUCGGAGAAGGGUGACUCAGAACCACAUGAGGAUCACCCAUGUGCCUUGCCGUA | – | – | 122 | 25.1
ACGGUUUACCAGAAGGACAUGAGGAUCACCCAUGUAGGAUAUGGGAAGUUGGUCUCCUUCAAAUAAGGCCCUCAGAGCUUCAAA | – | – | 446 | 31.2
ACGUCCCUCCAGAAGGGCAACUCGACAUGAGGAUCACCCAUGUUUACUUGCAGGAUAUGGUGGUAGAUCUAGUUAGCUCGAAGG | – | – | 176 | 47.4
ACGUGACAUGAGGAUCACCCAUGUGAGGAUAUCUGGAUAAUUUUUAUUUUAGAUAUCCAGAGAAGGCACAUGUU | 206 | 173 | – | –
ACGUGUCGUGUAGGAUAUGACACAGGAAACUGGUCAGAAGGACAUGAGGAUCACCCAUGUAAAGUGUUUAAGAAUGACGUAUGC | 43.9 | 106 | – | –
ACGUGUCGUGUAGGAUAUGACACAGGAAACUGGUCAGAAGGACAUGAGGAUCACCCAUGUAAAGUGUUUAAGGAUGACGUAUGC | 49.9 | 151 | – | –
ACUAAACGAGGAUAUACUAACAAACCUCAAACAUACAUCAAACAUGAGGAUCACCCAUGUAGAAGGCGUAAACU | 37.6 | 17.6 | – | –
ACUAGAUGAGGAUAUGCAUAUUUUCGUGUUCUUCUAGAUUAACAUGAGGAUCACCCAUGUAGAAGGCGUCUGGA | 17.8 | 26 | – | –
ACUAGAUGAGGAUAUGCAUGUUUUCAUGUUCUUCUAGAUUAACAUGAGGAUCACCCAUGUAGAAGGCGUCUUAU | 19.4 | 37.9 | – | –
ACUAUACGAGGAUAUGCUGUCAAUACUCCGGAGUUAGUAUGACAUGAGGAUCACCCAUGUAGAAGGCGUAUACU | 26.7 | 19.6 | – | –
ACUCUACAUGAGGAUCACCCAUGUUGAGCCCAUCAAGGAUAUGGGUCUUAAUCGCGGGUGCCAGAAGGUGAUGGUU | – | – | 91 | 109
ACUGAAGUCACAGGAUAUCAUAUGUCGGCACAUUGAGAAGGGUGACUGGGCUACAUGAGGAUCACCCAUGUGCCGUCGUAACAA | – | – | 104 | 80.4
ACUGCAUAGGCAGGAUAUGCAAUAAUUCGAAUAAAAUAUAACGAAUUAACAUGAGGAUCACCCAUGUAGAAGGGCCUGUGCAGU | 6.46 | 5.46 | – | –
ACUGUUUGAUUCCUCUUAUACAUGAGGAUCACCCAUGUUAUCGAGGAUAUGCAUUAGAGUGUUUAGCAGAAGGCGAUGUAAUUC | 5.89 | 12.9 | – | –
ACUGUUUGAUUCCUCUUAUACAUGAGGAUCACCCAUGUUAUCGAGGAUAUGCAUUAGAGUGUUUAGCAGAAGGCGAUGUAAUUG | 6.84 | 19.9 | – | –
ACUGUUUGAUUCCUCUUAUACAUGAGGAUCACCCAUGUUAUCGAGGAUAUGCAUUAGAGUGUUUGGCAGAAGGCGAUGUAAUUG | 6.9 | 23.4 | – | –
ACUUAAAUACCCAAAAGUCGGGCGGAGGAUAUGGAGCUUCCACCACAUGAGGAUCACCCAUGUCUUCAGAAGGCCGCCCUUGGG | – | – | 89.6 | 8.79
ACUUAUAGAGGAUAUACAGUUUAUUACAUGAGGAUCACCCAUGUUCUUCAAUGUAUAUAAGUAGAAGGCUAAGGAA | 35 | 175 | – | –
ACUUCACAUGAGGAUCACCCAUGUCAGGCCGGACUAGGAUAUUAUCAACCAGAGUAACCAUAAGAAGGAGUAGGAA | – | – | 64.4 | 78.4
